The source made the active and inactive calls. No cut-off for these calls is given here.
How the values were obtained:
[1] = (§1) Antagonist activity at endothelin A receptor in Mongolian gerbil spiral modiolar artery assessed as inhibition of ET-1-induced vasoconstriction at 0.1 to 1 uM […] followed by compound washout and again ET-1 addition by video microscopic analysis; type: tissue-based, Meriones unguiculatus
Meriones unguiculatus = organism: Meriones unguiculatus; experiment: as §1; type: tissue-based
Endothelin-1 receptor [2] = target: T1, Endothelin-1 receptor (Rattus norvegicus, UniProt P26684); experiment: Antagonist activity at endothelin A receptor in rat A7r5 cells assessed as inhibition of ET-1-induced increase in cytosolic free Ca2+ level treated 1 min prior to ET-1 addition by fura-2 dye-based spectrofluorometric analysis; type: functional, cell-based
T1 sequence (P26684 whole entry): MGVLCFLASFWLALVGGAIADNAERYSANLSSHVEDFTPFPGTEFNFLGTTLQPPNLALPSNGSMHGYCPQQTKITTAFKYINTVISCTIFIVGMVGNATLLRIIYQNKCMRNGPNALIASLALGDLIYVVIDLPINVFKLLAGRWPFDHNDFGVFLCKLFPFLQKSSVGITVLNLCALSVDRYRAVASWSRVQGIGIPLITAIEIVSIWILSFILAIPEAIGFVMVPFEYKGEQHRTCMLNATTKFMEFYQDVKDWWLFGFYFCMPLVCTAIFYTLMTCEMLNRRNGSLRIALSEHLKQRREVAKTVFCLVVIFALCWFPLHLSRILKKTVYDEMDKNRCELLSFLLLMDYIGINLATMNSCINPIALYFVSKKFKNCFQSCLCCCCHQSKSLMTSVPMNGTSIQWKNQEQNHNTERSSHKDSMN

Endothelin-1 receptor [3] = target: T1, Endothelin-1 receptor; experiment: Antagonist activity at endothelin A receptor in Wistar rat thoracic aorta strips assessed as inhibition of ET1-induced vasoconstriction preincubated for 5 mins followed by ET1 addition
[4] = target: Voltage-dependent T-type calcium channel subunit alpha-1H (Mus musculus) (UniProt O88427); experiment: Inhibition of Cav3.2 T-type channel in C57/BC6 mouse DRG neurons assessed as inhibition of low-voltage activated Ca2+ currents by patch clamp method
Chain of Voltage-dependent T-type calcium channel subunit alpha-1H (Mus musculus) (O88427 whole entry): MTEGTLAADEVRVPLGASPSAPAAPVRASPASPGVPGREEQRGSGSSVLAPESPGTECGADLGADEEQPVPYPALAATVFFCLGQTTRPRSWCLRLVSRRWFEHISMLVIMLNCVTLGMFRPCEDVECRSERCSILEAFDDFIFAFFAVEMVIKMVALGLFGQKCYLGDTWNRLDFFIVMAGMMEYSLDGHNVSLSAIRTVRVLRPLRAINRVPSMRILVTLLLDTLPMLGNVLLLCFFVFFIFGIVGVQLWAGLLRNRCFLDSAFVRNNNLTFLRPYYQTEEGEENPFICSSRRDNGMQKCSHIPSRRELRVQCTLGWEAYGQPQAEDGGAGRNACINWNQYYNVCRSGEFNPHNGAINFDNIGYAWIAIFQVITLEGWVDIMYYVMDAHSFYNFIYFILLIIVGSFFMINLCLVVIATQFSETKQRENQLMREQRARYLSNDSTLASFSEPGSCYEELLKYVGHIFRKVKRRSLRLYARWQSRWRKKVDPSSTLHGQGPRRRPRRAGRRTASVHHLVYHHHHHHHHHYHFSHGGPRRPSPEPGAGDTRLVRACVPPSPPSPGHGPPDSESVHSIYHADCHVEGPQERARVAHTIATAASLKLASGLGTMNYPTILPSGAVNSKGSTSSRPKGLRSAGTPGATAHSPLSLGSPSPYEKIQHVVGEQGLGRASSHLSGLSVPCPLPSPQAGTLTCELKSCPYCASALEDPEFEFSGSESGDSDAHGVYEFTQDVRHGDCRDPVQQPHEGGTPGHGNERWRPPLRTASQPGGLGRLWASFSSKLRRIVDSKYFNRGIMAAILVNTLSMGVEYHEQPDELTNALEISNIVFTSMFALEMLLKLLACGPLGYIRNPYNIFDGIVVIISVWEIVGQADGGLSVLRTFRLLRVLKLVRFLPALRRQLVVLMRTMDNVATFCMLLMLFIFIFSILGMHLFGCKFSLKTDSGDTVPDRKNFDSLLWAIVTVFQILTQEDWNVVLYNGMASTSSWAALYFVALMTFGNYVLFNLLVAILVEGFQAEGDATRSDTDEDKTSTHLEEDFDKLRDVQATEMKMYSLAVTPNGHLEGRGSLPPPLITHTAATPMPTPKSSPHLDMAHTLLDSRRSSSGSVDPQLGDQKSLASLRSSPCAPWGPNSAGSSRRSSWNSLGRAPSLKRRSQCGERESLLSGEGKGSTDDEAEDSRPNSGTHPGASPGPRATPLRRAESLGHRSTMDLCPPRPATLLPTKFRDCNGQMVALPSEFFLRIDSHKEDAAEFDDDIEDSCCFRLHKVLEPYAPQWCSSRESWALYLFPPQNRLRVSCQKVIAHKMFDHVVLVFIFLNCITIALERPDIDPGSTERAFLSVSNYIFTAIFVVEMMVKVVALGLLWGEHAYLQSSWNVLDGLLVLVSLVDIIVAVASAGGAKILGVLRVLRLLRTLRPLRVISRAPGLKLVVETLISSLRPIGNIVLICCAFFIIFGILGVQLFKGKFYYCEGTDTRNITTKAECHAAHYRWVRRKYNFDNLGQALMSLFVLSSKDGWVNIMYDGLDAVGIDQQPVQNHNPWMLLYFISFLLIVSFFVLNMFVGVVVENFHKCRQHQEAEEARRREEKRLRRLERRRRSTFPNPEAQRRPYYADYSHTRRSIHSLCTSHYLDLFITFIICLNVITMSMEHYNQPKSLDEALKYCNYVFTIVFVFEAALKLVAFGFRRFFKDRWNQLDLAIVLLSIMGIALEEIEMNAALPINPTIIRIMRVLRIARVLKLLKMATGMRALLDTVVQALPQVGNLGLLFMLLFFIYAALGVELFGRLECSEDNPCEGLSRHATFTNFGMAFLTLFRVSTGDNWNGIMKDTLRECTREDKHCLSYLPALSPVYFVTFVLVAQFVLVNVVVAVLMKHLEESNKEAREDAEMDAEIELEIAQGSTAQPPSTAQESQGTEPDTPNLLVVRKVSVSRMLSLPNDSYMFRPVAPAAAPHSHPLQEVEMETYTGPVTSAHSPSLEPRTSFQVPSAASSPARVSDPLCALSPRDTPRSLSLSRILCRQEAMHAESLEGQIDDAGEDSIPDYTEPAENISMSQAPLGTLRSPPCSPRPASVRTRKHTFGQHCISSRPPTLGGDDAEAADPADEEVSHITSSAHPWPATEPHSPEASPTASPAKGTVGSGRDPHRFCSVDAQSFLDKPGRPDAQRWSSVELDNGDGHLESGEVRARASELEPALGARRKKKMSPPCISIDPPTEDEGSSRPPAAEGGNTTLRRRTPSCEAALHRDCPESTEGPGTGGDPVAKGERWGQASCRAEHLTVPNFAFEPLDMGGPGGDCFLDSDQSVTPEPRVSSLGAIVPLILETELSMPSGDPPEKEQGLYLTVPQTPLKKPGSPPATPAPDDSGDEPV
How it was run: (§2)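 Whole-cell voltage clamp at about 21 °C on large acutely dissociated DRG neurons from 1-2-month C57/BC6 mice, used within 2 days. Holding potential -90 mV, 100-ms steps in 10 mV increments every 2 s, giving low- and high-voltage-activated Ca2+ currents. Bath-applied compound 0.1–3 µM, vehicle 0.1% DMSO. IC50 from a logistic fit, mean ± SEM, n = 4 per point.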

Mus musculus [5] = organism: Mus musculus; experiment: Inhibition of L-type Ca2+ channel in C57/BC6 mouse DRG neurons assessed as inhibition of high-voltage activated Ca2+ currents by patch clamp method; how it was run: as §2
Mus musculus [6] = organism: Mus musculus; experiment: Inhibition of voltage-gated sodium channel in C57/BC6 mouse DRG neurons assessed as inhibition of voltage activated Na+ currents at 0.1 to 0.3 uM by patch clamp method
How it was run: (§3)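 Whole-cell voltage clamp at about 21 °C on acutely dissociated mouse DRG neurons. TTX-sensitive inward Na+ currents elicited by steps to 0 mV for 20 ms, outward K+ currents by steps to 70 mV for 300 ms, at 0.1 Hz; stable 30 min under control. Compound bath-applied, time course followed; vehicle 0.1% DMSO.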

Mus musculus [7] = organism: Mus musculus; experiment: Inhibition of voltage-gated potassium channel in C57/BC6 mouse DRG neurons assessed as inhibition of voltage activated […] currents at 0.1 to 0.3 uM by patch clamp method; how it was run: as §3
Mus musculus [8] = organism: Mus musculus; experiment: Inhibition of voltage-gated sodium channel in C57/BC6 mouse DRG neurons assessed as inhibition of voltage activated Na+ currents at 3 uM by patch clamp method; how it was run: as §3
Mus musculus [9] = organism: Mus musculus; experiment: Inhibition of voltage-gated potassium channel in C57/BC6 mouse DRG neurons assessed as inhibition of voltage activated […] currents at 3 uM by patch clamp method; how it was run: as §3

Row | SMILES | pA2 [1] | A2 (Meriones unguiculatus) [nM] | other results
1 | CC1(C)CC[C@]2(C(=O)O)CC[C@]3(COC(=O)/C=C/c4ccc(O)c(O)c4)C(=CC[C@@H]4[C@@]5(C)CCC(=O)C(C)(C)[C@@H]5CC[C@]43C)[C@@H]2C1 | 7.1 | 85 | IC50 (Endothelin-1 receptor [2]): 0.011 µM; Ki (Endothelin-1 receptor [3]): 0.066 µM
2 | CC1(C)C(=O)CC[C@]2(C)[C@H]3CC[C@@H]4CCC(=O)C=C4[C@]3(C)CC[C@@H]12 | 6.7 |  | 
3 | CC1(C)C(=O)CC[C@]2(C)[C@H]3CCc4ccc(O)cc4[C@]3(C)CC[C@@H]12 | 6.7 |  | 
4 | CC1(C)[C@@H]2CC[C@]3(C)[C@H](CC[C@@H]4CC=C(O[Si](C)(C)C(C)(C)C)C[C@]43C=N)[C@@]2(C)CCC12OCCO2 (single isomer, unassigned; (-)) | 7 | 93 | inhibition [4]: Dose-dependent effect; inhibition (Mus musculus [5]): Dose-dependent effect; inhibition (Mus musculus [6]): inactive; inhibition (Mus musculus [7]): inactive; inhibition (Mus musculus [8]): Active; inhibition (Mus musculus [9]): Active
5 | CC1(C)C(=O)CC[C@]2(C)[C@H]3CCc4ccc(OCCO)cc4[C@]3(C)CC[C@@H]12 | 6.5 |  | 
6 | CC1(C)C(=O)CC[C@]2(C)[C@H]3CC[C@@H]4CCC(=O)C[C@@]4(C#N)[C@]3(C)CC[C@@H]12 | 6.9 | 134 | 
7 | CC1(C)[C@@H]2CC[C@]3(C)[C@H](CC[C@@H]4CC[C@@]5(O)C[C@]43C=N5)[C@@]2(C)CCC12OCCO2 | 6.5 |  | 

— ChEMBL document CHEMBL3600318, “Chemical synthesis of tetracyclic terpenes and evaluation of antagonistic activity on endothelin-A receptors and voltage-gated calcium channels” (Bioorg Med Chem, 2015)
